Most compounds without a hit are left out; they make up all but 3.3% or so of the library.
ABCB6 inh MLPCN – inhibitors of human ABC transporter ABCB6; Q9NP58; K562-ABCB6 porphyrin accumulation, flow cytometry, 1 h; hits give low values; fluorescence ratio to DMSO, % at 10 µM; actives 0.19% (n = 360,000);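 active = fluorescence ratio to DMSO below 75%, the collection mean minus 3 SD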;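 also: signal is porphyrin accumulated inside mitochondria; lower ratio means ABCB6 inhibition with less porphyrin fluorescence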
AHR activator – human AHR activation; AID 2796; actives 2.5% (n = 320,000); AHR-responsive luciferase reporter cells, luminescence; P35869; activation, % at 5 µM; in the data active = activation above about 47%
STAT3 act – STAT3 signaling activation | U3A cells, IL-6 STAT3-luciferase reporter, luminescence; 100% = signal with IL-6 EC80 alone | AID 871 | actives 0.91% (n = 190,000) | activation (% of control), % at 5.6 µM;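 active = activation above the screen-wide mean of compound activation plus 3 SD, cut at about 130% in these data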
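Test system: Human STAT1-deficient U3A cells with stable STAT3-luciferase reporter | Also added: Interleukin-6, 33 ng/mL | Timing: Compound pre-incubation 1 h before IL-6, then 6 h stimulation at 37 °C | Technique: Luciferase reporter luminescence | Read-out: Percent of IL-6-only median luminescence | Benchmarks: IL-6-only wells as 100% reference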
GAA850 FXN act – activators of GAA850 frataxin (FXN) promoter; HEK293 lucGAA850 FXN promoter luciferase reporter, 24 h; percent of 10 µM SAHA response; activation, % at 6 µM; actives 0.56% (n = 360,000);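 active = activation above the average of all compounds screened plus 3 SD, cutoff fixed separately per campaign, cut at about 7.5% in these data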
AHR act confirm – confirmation of human aryl hydrocarbon receptor activators; shares compounds with AHR activator; activation, % at 9 µM; AID 2845; human cells, AHR-responsive luciferase reporter, luminescence; actives 87% (n = 2,300); in the data active = activation above about 49%;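 also: HepG2 hepatoma cells carrying a DRE-driven firefly luciferase reporter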
PXR counter – PXR activation, counter-screen for AHR activators; shares compounds with AHR activator; cell-based PXR reporter, luciferase luminescence; activation, % at 11.6 µM; actives 88% (n = 2,300); in the data active = activation above about 11%;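 also: human hepatoma DPX-2 cells expressing full-length human PXR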
Target sequence (O75469 whole entry, looked up): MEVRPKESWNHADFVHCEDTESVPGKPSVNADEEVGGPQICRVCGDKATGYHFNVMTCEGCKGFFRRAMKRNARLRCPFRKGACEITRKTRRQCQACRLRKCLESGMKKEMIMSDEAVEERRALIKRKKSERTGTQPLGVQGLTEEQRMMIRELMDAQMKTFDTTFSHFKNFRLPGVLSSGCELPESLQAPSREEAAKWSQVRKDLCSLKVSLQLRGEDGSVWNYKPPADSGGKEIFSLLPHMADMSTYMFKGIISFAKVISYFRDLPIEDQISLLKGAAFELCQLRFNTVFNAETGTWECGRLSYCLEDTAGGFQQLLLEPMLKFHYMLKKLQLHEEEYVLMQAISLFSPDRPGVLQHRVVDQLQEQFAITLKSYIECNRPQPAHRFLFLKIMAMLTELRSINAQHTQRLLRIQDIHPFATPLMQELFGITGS
Each line names hits and unclear results; the compound was inactive in the other large screens (follow-up assays come after a bar, where shown).

COc1ccc(NC(=O)c2cc(-c3ccco3)on2)c(OC)c1	none (no result: STAT3 act)
CC1Cc2ccccc2N1C(=O)CSc1nnc(-c2ccc(S(=O)(=O)N3CCOCC3)cc2)n1C (stereo not drawn)	none
CC(=O)Nc1ccc2cc3ccc(NC(C)=O)cc3nc2c1	AHR activator 107 (no result: STAT3 act) | AHR act confirm 81
COc1ccccc1NC(=O)C(=N\O)/C(C)=N/O	AHR activator 89 | AHR act confirm 116 | PXR counter 25
N#C/C(=C/c1ccc(Sc2nc3ccccc3[nH]2)o1)c1cccc(Br)c1	AHR activator 82.6 | AHR act confirm inactive | PXR counter 83.7
Nc1cc(-c2ccc(Br)cc2)nc2cc(-c3ccccc3)nn12	none
COc1cc(Cl)c(C)cc1NC(=O)c1ccccc1NC(=O)CN1CCOCC1	AHR activator 101.3 (no result: STAT3 act) | AHR act confirm 103.3 | PXR counter 91.7
Nc1n[nH]c(C2CC2)c1N=Nc1ccc(Cl)cc1	AHR activator 81 (no result: STAT3 act) | AHR act confirm 101 | PXR counter inactive
O=C1NC(c2ccc(Br)cc2)Nc2ccccc21 (stereo not drawn)	AHR activator 80 (no result: STAT3 act) | AHR act confirm 62 | PXR counter 22
N#C/C(=C\c1ccc(Sc2ccccc2)o1)c1nc2ccccc2[nH]1	AHR activator 145.3 | AHR act confirm 121.9 | PXR counter 151.1
COc1ccccc1NC(=O)c1ccc2c(c1)nnn2C	AHR activator 95 | AHR act confirm 74
CCCCCc1nc2sc3c(c2c(=O)n1NC(=O)c1ccc([N+](=O)[O-])cc1)CC(C)(C)OC3	none
Cc1ccc(NC(=O)CN(C)C2CCCCC2)cc1Br	none
COc1cccc(Nc2nc(C)cc(C)c2C#N)c1	AHR activator 79.2 | AHR act confirm 63.4 | PXR counter 31.5
Clc1ccccc1CNc1ncnc2nc[nH]c12	none
COc1ccccc1/C=C(/CC(=O)NCc1ccccc1)c1nc2ccccc2s1	none
CC12CCC(=O)N1C(C(=O)N1CCN(S(=O)(=O)c3cccc(C(F)(F)F)c3)CC1)CS2 (stereo not drawn)	none (no result: STAT3 act)
Cc1cc(NC(=O)CN2CCN(c3ccc(O)cc3)CC2)no1	none
COc1cc2c(cc1NC(=S)Nc1cccc(C(F)(F)F)c1)oc1ccccc12	AHR activator 107 | AHR act confirm 92 | PXR counter 29
Cc1csc(NC(=O)CS(=O)(=O)c2ccccc2)n1	none
COc1ccc(-c2sc3cc4c(cc3c2C#CC2(O)CCCCC2)OCO4)cc1	AHR activator 96 (no result: STAT3 act) | AHR act confirm 81 | PXR counter 63
CC(C)c1ccc2nc(NC(=O)C3CC3)sc2c1	AHR activator 89 (no result: STAT3 act) | AHR act confirm 79 | PXR counter 39
CCN1CCN(c2oc(-c3ccccc3C)nc2S(=O)(=O)c2ccccc2)CC1	none (no result: AHR activator, STAT3 act)
COc1ccccc1NC(=O)c1ccc(-n2ccnc2)c([N+](=O)[O-])c1	AHR activator 95 (no result: STAT3 act) | AHR act confirm 104 | PXR counter 20
Clc1ccc2oc(-c3ccccc3)nc2c1	none
CCn1c(O)c(/C=C2\C=NN=C2c2ccc(C)cc2)sc1=S	none
Cc1cccc(N(C(=O)Cc2cccs2)C(C(=O)NC2CCCC2)c2ccncc2)c1 (stereo not drawn)	none (no result: STAT3 act)
C/C(=N\NC(=O)c1c[nH]c2ccccc12)c1ccco1	AHR activator 92 | AHR act confirm 159 | PXR counter 24
Cc1ocnc1C(=O)Nc1ccc(Cl)cc1	AHR activator 104 | AHR act confirm 66 | PXR counter 25
CN1CCN(C2=Nc3c(Cl)cc(Cl)c4cccc2c34)CC1	AHR activator 82 | AHR act confirm 91 | PXR counter 27
Cc1nnsc1C(=O)Nc1ccc(Cl)cc1	AHR activator 106 | AHR act confirm 64 | PXR counter 26
c1ccc(CSc2ncn[nH]2)nc1	none
Cc1ccc(C2=C(O)c3ccccc3C(=O)C2=O)cc1	none (no result: STAT3 act)
Cc1cccc(CN2CCN([C@H]3CS(=O)(=O)N[C@@H]3COCc3ccccc3)CC2)c1	none (no result: AHR activator, STAT3 act, GAA850 FXN act)
O=S(=O)(c1ccccc1)N1CCN(c2cc(-c3ccccc3)nc3ncnn23)CC1	none
O=C(CNC(=O)c1ccccc1)OC(C(=O)O)c1ccc(F)cc1 (stereo not drawn)	none (no result: AHR activator, STAT3 act)
COc1ccccc1NC(=O)c1cc(=O)[nH]c2ccccc12	AHR activator 80 (no result: STAT3 act) | AHR act confirm 92 | PXR counter 16
Cn1c(C(=O)N2CCC(C(N)=O)CC2)cc2cc(Cl)ccc21	AHR activator 101 (no result: STAT3 act) | AHR act confirm 116
Cc1cc(C)c(C#N)c(Nc2ccc3c(c2)OCCO3)n1	AHR activator 86.0 | AHR act confirm 103.1 | PXR counter 22.0
N#CC(C#N)=C1C=CC=CN1/C(=C\c1ccco1)C(=O)c1ccc(Cl)cc1	AHR activator 178 | AHR act confirm 133 | PXR counter 51
O=C(/C=C/c1ccccc1)N1CCN(CCN2C(=O)c3cccc4cccc(c34)C2=O)CC1	AHR activator 102.0 | AHR act confirm 83.3 | PXR counter 51.2
N#Cc1c(N)nc(N)nc1Nc1ccc(Br)cc1	AHR activator 83 (no result: STAT3 act) | AHR act confirm 72 | PXR counter 17
Cn1cc(/C=N\NC(=O)C2COc3ccccc3O2)c2ccccc21 (stereo not drawn)	AHR activator 97 (no result: ABCB6 inh MLPCN, GAA850 FXN act) | AHR act confirm 71 | PXR counter 12
O=C(Nc1nccs1)c1cc2c(s1)-c1ccccc1OC2	AHR activator 150 | AHR act confirm 115 | PXR counter 20
CN(CCCNC(=O)Cn1cc2c(n1)CCCC2)C1CCCCC1	none
O=C(Nc1ccccc1)c1cc2ccccc2o1	AHR activator 93 | AHR act confirm 68 | PXR counter 21
CN(NC(=O)C(C)(C)C)c1nc(-c2ccccc2)nnc1C(F)(F)F	none
Cc1cc(/C=C2/NC(=O)NC2=O)c(C)n1-c1ccccn1	AHR activator 137 | AHR act confirm 88 | PXR counter 23
CN(C)c1nc(-c2ccccc2)nnc1C(F)(F)F	AHR activator 96.2 | AHR act confirm 114.2 | PXR counter 25.0
Cc1ccccc1-c1csc(C(C)(O)c2cccnc2)n1 (stereo not drawn)	none (no result: AHR activator, STAT3 act)
COc1cc2c(cc1NC(=O)c1ccc3c(c1)OCO3)oc1ccccc12	AHR activator 99 | AHR act confirm 119 | PXR counter 24
COc1ccccc1NC(=O)c1ccc2c(c1)OCO2	AHR activator 129 (no result: STAT3 act) | AHR act confirm 105 | PXR counter 28
O=C(Nc1nc2c(Br)cccc2s1)C1CC1	AHR activator 132 (no result: STAT3 act) | AHR act confirm 97 | PXR counter 18
CC(=O)c1ccc(N2CCC(c3cc(-c4ccc(Cl)cc4)n[nH]3)CC2)c([N+](=O)[O-])c1	none
Cc1ccccc1NC(=O)c1cc(=O)c2ccccc2o1	none
Cc1ccc(NC(=S)c2nc3ccccc3[nH]2)c(C)c1	AHR activator 94 | AHR act confirm 84
O=C(COc1ccc2ccccc2c1)N/N=C/C1CC=CCC1 (stereo not drawn)	AHR activator 85 | AHR act confirm inactive | PXR counter 12
